Measured values of several laboratories.
Lines come from different studies, so protocols differ.
Matrix: plasma
Route: intravenous

Structure (SMILES)	test system	setting	Vd
Cc1nc(Nc2ncc(C(=O)Nc3c(C)cccc3Cl)s2)cc(N2CC[C@H](O)C2)n1	male Sprague-Dawley rat	1 mg/kg, single dose	0.9 L/kg
COc1ccc(-c2coc3cc(O)cc(O)c3c2=O)cc1	rat	2 mg/kg	0.81 L/kg
Cc1nc(Nc2ncc(C(=O)Nc3c(C)cccc3Cl)s2)cc(N2CC[C@@H](N)C2)n1	male Sprague-Dawley rat	1 mg/kg	32.8 L/kg
C[C@]1(O)CCCN(c2nc(Nc3ccc(S(=O)(=O)N[C@H]4CC[C@H](CN5CCN(c6ccc(C7CCC(=O)NC7=O)cc6F)CC5)CC4)cc3F)ncc2C(F)(F)F)C1 (stereo partly drawn)	rat	2 mg/kg	4 L/kg
CCOCC(=O)N1CCC[C@H](C(=O)NCc2nc(-c3ccc(C#N)nc3)cs2)C1	male Sprague-Dawley rat	1 mg/kg	0.43 L/kg
[2H]c1cc(C)c(NC(=O)c2cnc(Nc3cc(N4CC[C@H](O)C4)nc(C)n3)s2)c(Cl)c1	male Sprague-Dawley rat	1 mg/kg	1.1 L/kg
C=CCn1c(=O)c2cnc(Nc3ccc(N4CCN(C)CC4)cc3)nc2n1-c1ccc2c(n1)[C@@](O)(CC)CC2	rat	3 mg/kg	2.8 L/kg
Cc1cc(S(=O)(=O)N[C@]2(C)C[C@@H](N3CCN(CC4CCN(c5ccc6c(c5F)n(C)c(=O)n6C5CCC(=O)NC5=O)CC4)CC3)C2)ccc1Nc1ncc(C(F)(F)F)c(N2CCC[C@](C)(O)C2)n1 (stereo partly drawn)	rat	2 mg/kg	7 L/kg
Cc1nc(Nc2ncc(C(=O)Nc3c(C)cccc3Cl)s2)cc(N2CCN(CCO)CC2)n1	male Sprague-Dawley rat	1 mg/kg	2.8 L/kg
C[C@]1(O)CCCN(c2nc(Nc3ccc(S(=O)(=O)N[C@H]4CC[C@H](CN5CCN(c6ccc(C7CCC(=O)NC7=O)c(F)c6)CC5)CC4)cc3F)ncc2C(F)(F)F)C1 (stereo partly drawn)	rat	2 mg/kg	3 L/kg
CC(=O)c1c(C)c2cnc(Nc3ccc(N4CCNCC4)cn3)nc2n(C2CCCC2)c1=O	male Sprague-Dawley rat	5 mg/kg	3.3 L/kg
CCOCC(=O)N1CCC[C@H](C(=O)NCc2nc(-c3ccc(C)nc3)cs2)C1	male Sprague-Dawley rat	1 mg/kg	0.3 L/kg
C[C@H]1CN(CC2CCN(c3ccc(C4CCC(=O)NC4=O)cc3F)CC2)CC[C@H]1NS(=O)(=O)c1ccc(Nc2ncc(C(F)(F)F)c(N3CCC[C@](C)(O)C3)n2)c(F)c1 (stereo partly drawn)	rat	2 mg/kg	7 L/kg
COCC(=O)N1CCC[C@H](C(=O)NCc2nc(-c3ccc(C#N)cc3)cs2)C1	male Sprague-Dawley rat	1 mg/kg	0.18 L/kg
Cn1c(=O)c2[nH]cnc2n(C)c1=O	male Sprague-Dawley rat	11.25 mg/kg	2.39 L/kg
